Data on one compound can be found in paper PMC6345172 (Cancer letters, 2018).

The subject of one assay is MKN45 cells. The experiment in a line: MTT cell proliferation assay, MKN45. The assay is classed as cell-based. As to conditions: Homo sapiens, MKN-45, 72 h, read-out: IC50 on MKN45 cells. The method, boiled down:
(§1)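 Cells seeded overnight in 96-well plates, then exposed to a range of test compound concentrations for 72 h. MTT added for 2 h, medium removed, formazan dissolved in DMSO, and OD570 read. Viability normalized to untreated cells from the same experiment. IC50 calculated from concentration–response data. MTT run in triplicate; means ± SEM of three experiments.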
In general terms: Formazan colour is commonly taken as a measure of viable cells.

The subject of the next assay is AGS cells. The experiment in a line: MTT cell proliferation assay, AGS. Particulars: Homo sapiens, 72 h, read-out: IC50 on AGS cells. The assay is classed as cell-based. The method, boiled down:
as §1

The structures appear in SMILES notation.

One may read the IC50 as the concentration needed to halve the response being measured. `COc1ccc(CCCOC(Cn2ccnc2)c2ccc(OC)cc2)cc1` (centres unmarked) [SKF96365]: the IC50 with MKN45 cells is 13.7 ± 0.8 µM; in the assay on AGS cells it was 27.8 ± 1.1 µM.
